Calls of active or inactive are those of the source. No cut-off for these calls is given here.
Legend:
[1] = Antioxidant activity assessed as vitamin-c equivalents of ferric ion reducing activity by measuring Fe2+ levels using Fe3+-TPTZ by FRAP assay; format: functional
Procedure, shortened: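 Ferric-TPTZ complex reduced to ferrous form, per earlier-described method. Calibration curve from serial dilution of vitamin C standard (100-600 […] as printed). Compound reducing power expressed as vitamin C equivalents, calculated from three independent experiments.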

PC-12 [2] = test: Cytoprotective activity against H2O2-induced apoptosis in rat PC12 cells assessed as early apoptotic cells at 100 uM preincubated for 0.5 hrs followed by H2O2 addition measured after 2 hrs by Annexin V-FITC/propidium iodide staining based flow cytometry (reference value: 3.2%); format: functional
PC-12 [3] = test: Cytoprotective activity against H2O2-induced apoptosis in rat PC12 cells assessed as live cells at 100 uM preincubated for 0.5 hrs followed by H2O2 addition measured after 2 hrs by Annexin V-FITC/propidium iodide staining based flow cytometry (reference value: 37.3%); format: functional
PC-12 [4] = test: Cytoprotective activity against H2O2-induced apoptosis in rat PC12 cells assessed as late apoptotic cells at 10 uM preincubated for 0.5 hrs followed by H2O2 addition measured after 2 hrs by Annexin V-FITC/propidium iodide staining based flow cytometry (reference value: 57.5%); format: functional
PC-12 [5] = test: Cytoprotective activity against H2O2-induced oxidative damage in rat PC12 cells assessed as reduction in morphological changes by measuring cell shrinkage at 10 to 100 uM preincubated for 0.5 hrs followed by H2O2 addition measured after 2 hrs; format: functional, cell-based
Procedure, shortened: (§1)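 PC12 cells plated 5×10^5 cells/well and grown 24 h, then given test agent (10 and 100 µM) for 0.5 h before 100 µM H2O2 for 2 h. Controls received medium with 0.1% DMSO. Cell shrinkage and blebbing were inspected by microscopy at 200×.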

PC-12 [6] = test: Cytoprotective activity against H2O2-induced oxidative damage in rat PC12 cells assessed as reduction in morphological changes by measuring membrane blebbing at 10 to 100 uM preincubated for 0.5 hrs followed by H2O2 addition measured after 2 hrs; format: functional, cell-based; procedure, shortened: as §1
PC-12 [7] = test: Cytoprotective activity against H2O2-induced apoptosis in rat PC12 cells assessed as late apoptotic cells at 100 uM preincubated for 0.5 hrs followed by H2O2 addition measured after 2 hrs by Annexin V-FITC/propidium iodide staining based flow cytometry (reference value: 57.5%); format: functional
PC-12 [8] = test: Cytoprotective activity against H2O2-induced apoptosis in rat PC12 cells assessed as early apoptotic cells at 10 uM preincubated for 0.5 hrs followed by H2O2 addition measured after 2 hrs by Annexin V-FITC/propidium iodide staining based flow cytometry (reference value: 3.2%); format: functional
PC-12 [9] = test: Cytoprotective activity against H2O2-induced apoptosis in rat PC12 cells assessed as necrotic cells at 10 uM preincubated for 0.5 hrs followed by H2O2 addition measured after 2 hrs by Annexin V-FITC/propidium iodide staining based flow cytometry (reference value: 2%); format: functional
PC-12 [10] = test: Cytoprotective activity against H2O2-induced apoptosis in rat PC12 cells assessed as live cells at 10 uM preincubated for 0.5 hrs followed by H2O2 addition measured after 2 hrs by Annexin V-FITC/propidium iodide staining based flow cytometry (reference value: 37.3%); format: functional
PC-12 [11] = test: Cytoprotective activity against H2O2-induced apoptosis in rat PC12 cells assessed as necrotic cells at 100 uM preincubated for 0.5 hrs followed by H2O2 addition measured after 2 hrs by Annexin V-FITC/propidium iodide staining based flow cytometry (reference value: 2%); format: functional
PC-12 [12] = test: Cytotoxicity against rat PC12 cells assessed as effect on cell viability at 100 uM after 48 hrs by MTT assay; format: cell-based; details: pc-12, 48 h
Procedure, shortened: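 Rat PC12 cells at 5×10^5 per well, grown 24 h, then exposed 48 h to compound in DMSO. MTT added for 4 h, formazan dissolved in DMSO, absorbance 490 nm. Viability relative to DMSO-treated controls. Triplicate tests.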

PC-12 [13] = test: Cytoprotective activity against H2O2-induced apoptosis in rat PC12 cells assessed as apoptotic cells at 100 uM preincubated for 0.5 hrs followed by H2O2 addition measured after 2 hrs by Annexin V-FITC/propidium iodide staining based flow cytometry (reference value: 60.7%); format: functional
PC-12 [14] = test: Cytoprotective activity against H2O2-induced oxidative damage in rat PC12 cells assessed as cell viability at 100 uM preincubated for 0.5 hrs followed by H2O2 addition measured after 2 hrs by MTT assay relative to control; format: functional; details: read-out: Activity
Procedure, shortened: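 PC12 cells in RPMI-1640 with 10% FBS, plated at 5×10^5 per well, 24 h. Compound in DMSO added 0.5 h before 100 µM H2O2, then 2 h injury. MTT for 4 h, formazan dissolved in DMSO, OD 490 nm. Viability normalised to DMSO controls (100%). Mean of three independent experiments.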

SMILES	Activity [1] [mgequiv/mmol]	other results
O=C1c2c(cc3oc4cc(O)c(O)cc4c3c2O)OC1Cc1ccc(O)cc1 (centres undefined)	253	–
O=C1CC(c2ccc(O)cc2)Oc2c1c(O)cc1oc3cc(O)c(O)cc3c21 (racemic)	224	–
O=C(O)c1cc(O)c(O)c(O)c1 [GALLIC ACID]	333	Activity (PC-12 [2]): 0.7%; Activity (PC-12 [3]): 96.7%; Activity (PC-12 [4]): 10%; Activity (PC-12 [5]): Active; Activity (PC-12 [6]): Active; Activity (PC-12 [7]): 2.1%; Activity (PC-12 [8]): 2.5%; Activity (PC-12 [9]): 1.7%; Activity (PC-12 [10]): 85.8%; Activity (PC-12 [11]): 0.4%
O=C1/C(=C/c2ccccc2)Oc2c1c(O)cc1oc3cc(O)c(O)cc3c21	116	–
O=C1/C(=C/c2ccccc2)Oc2cc3oc4cc(O)c(O)cc4c3c(O)c21	134	–
O=C1c2c(cc3oc4cc(O)c(O)cc4c3c2O)OC1Cc1ccc(O)c(O)c1 (centres undefined)	396	Activity (PC-12 [12]): Toxic
O=C1/C(=C/c2ccc(O)cc2)Oc2c1c(O)cc(O)c2-c1ccc(O)c(O)c1	263	–
O=C1/C(=C/c2ccccc2)Oc2cc(O)c(-c3ccc(O)c(O)c3)c(O)c21	237	–
O=C1/C(=C/c2ccc(O)cc2)Oc2c1c(O)cc1oc3cc(O)c(O)cc3c21	270	–
O=C1/C(=C/c2ccc(O)c(O)c2)Oc2c1c(O)cc(O)c2-c1ccc(O)c(O)c1	318	Activity (PC-12 [3]): 95.6%; Activity (PC-12 [4]): 3.5%; Activity (PC-12 [5]): Active; Activity (PC-12 [6]): Active; Activity (PC-12 [8]): 2.4%; Activity (PC-12 [9]): 0.4%; Activity (PC-12 [10]): 93.6%; Activity (PC-12 [13]): 4.1%; Activity (PC-12 [11]): 0.4%
O=C1c2c(O)cc3oc4cc(O)c(O)cc4c3c2OC1Cc1ccccc1 (centres undefined)	262	–
O=c1cc(-c2ccc(O)cc2)oc2cc(O)c(-c3ccc(O)c(O)c3)c(O)c12	276	–
O=C1/C(=C/c2ccc(O)c(O)c2)Oc2c1c(O)cc1oc3cc(O)c(O)cc3c21	260	–
O=C1CC(c2ccc(O)cc2)Oc2cc3oc4cc(O)c(O)cc4c3c(O)c21 (racemic)	260	–
O=C1/C(=C/c2ccc(O)cc2)Oc2cc3oc4cc(O)c(O)cc4c3c(O)c21	264	–
O=C1c2c(O)cc3oc4cc(O)c(O)cc4c3c2OC1Cc1ccc(O)cc1 (centres undefined)	248	–
O=C1/C(=C/c2ccccc2)Oc2c1c(O)cc(O)c2-c1ccc(O)c(O)c1	269	–
O=c1cc(-c2ccc(O)cc2)oc2cc3oc4cc(O)c(O)cc4c3c(O)c12	116	–
O=C1/C(=C/c2ccc(O)cc2)Oc2cc(O)c(-c3ccc(O)c(O)c3)c(O)c21	241	–
O=C1c2c(O)cc3oc4cc(O)c(O)cc4c3c2OC1Cc1ccc(O)c(O)c1 (centres undefined)	373	–
O=c1cc(-c2ccc(O)cc2)oc2c(-c3ccc(O)c(O)c3)c(O)cc(O)c12	271	–
O=C1c2c(O)cc(O)c(-c3ccc(O)c(O)c3)c2OC1Cc1ccc(O)c(O)c1 (centres undefined)	376	viability at 100 µM (PC-12 [14]): 100%
O=C1c2c(cc(O)c(-c3ccc(O)c(O)c3)c2O)OC1Cc1ccc(O)c(O)c1 (centres undefined)	394	–
O=C1/C(=C/c2ccc(O)c(O)c2)Oc2cc3oc4cc(O)c(O)cc4c3c(O)c21	277	–
O=C1/C(=C/c2ccc(O)c(O)c2)Oc2cc(O)c(-c3ccc(O)c(O)c3)c(O)c21	372	viability at 100 µM (PC-12 [14]): 100%
O=c1cc(-c2ccc(O)cc2)oc2c1c(O)cc1oc3cc(O)c(O)cc3c12	137	–
O=C1c2c(cc3oc4cc(O)c(O)cc4c3c2O)OC1Cc1ccccc1 (centres undefined)	227	–

Reference: ChEMBL document CHEMBL4118083, “Synthesis and anti-oxidant activity evaluation of (±)-Anastatins A, B and their analogs” (Eur J Med Chem, 2017)
